Source: PMC4258470 (Journal of molecular biology, 2014)

Key:
pRb in BJ cells = assay: pRb level by Western blot, BJ cells; type: cell-based, human; conditions: retroviral transduction, vs control vector (BP); lysates and IP
Summary of the method: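 Human BJ fibroblasts (DMEM, 10% calf serum) retrovirally transduced with LXSN control vector or E7 and G418-selected (600 μg/ml). Sonicated in NETN buffer with phosphatase, deacetylase and protease inhibitors. Both lysates and anti-pRb immunoprecipitates (0.8–1.0 mg extract) resolved on 7–8% SDS-PAGE and Western blotted with anti-pRb, ECL detection.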

[1] = target: T1, TAZ2 domain of CBP (residues 1764–1855) (Mus musculus, UniProt P45481); assay: 1H-15N HSQC NMR titration of 15N-TAZ2; type: binding; conditions: TAZ2 vs TAZ1 of CBP; fluorescence and NMR
T1 sequence (P45481 1764-1855): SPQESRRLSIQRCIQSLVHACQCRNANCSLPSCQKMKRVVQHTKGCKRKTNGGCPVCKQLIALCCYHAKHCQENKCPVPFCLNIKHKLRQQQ

[2] = system: TAZ2 domain of CBP with pRb-AB; assay: 1H-15N HSQC NMR of 15N-TAZ2 with E7; type: binding, mouse; conditions: 15N-TAZ2:E7:pRb-AB 1:0.25:1; NMR buffer pH 6.8
[3] = system: pRb acetylation in BJ cells; assay: In-cell pRb acetylation assay; type: cell-based, human; conditions: retroviral transduction, vs control vector (BP)
Summary of the method: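 Human BJ foreskin fibroblasts (DMEM, 10% calf serum) stably transduced with LXSN control vector or E7 retrovirus and selected in 600 μg/ml G418. Lysed by sonication in NETN containing butyrate, TSA, phosphatase and protease inhibitors. Anti-pRb IP from 0.8–1.0 mg extract, SDS-PAGE, blots probed for acetyl-lysine and pRb, ECL. Background-corrected AcK/pRb band ratio normalised to vector, mean of two independent experiments.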

[4] = target: T1, TAZ2 domain of CBP (residues 1764–1855); assay: Fluorescence anisotropy, competition with ppE7; type: binding; conditions: phosphorylated vs non-phosphorylated (Table 1)
TAZ2 domain of CBP = assay: In vitro GB1 pulldown, TAZ2; type: binding, mouse; conditions: H6GB1 alone as negative control; legend refers to TAZ1 and TAZ2
cellular transformation = conditions: epithelial cells, E7 alone; cited from earlier work
[5] = system: HPV E2 transcriptional activity; conditions: cited from earlier work
p130 = conditions: in vitro; cited from earlier work
pRb in MEF cells = assay: pRb level by Western blot, MEF cells; type: cell-based, mouse; conditions: floxed CBP/p300 MEF, prior to Cre
Summary of the method: (§1)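 Primary mouse embryonic fibroblasts homozygous for floxed CBP and p300 alleles, grown in DMEM with 10% calf serum, stably transduced with LXSN-E7 retrovirus and selected in 600 μg/ml G418. Lysed in NETN with inhibitors. pRb immunoprecipitated from 0.8–1.0 mg extract, 7–8% SDS-PAGE, PVDF blots probed with anti-pRb or anti-acetyl-lysine, ECL.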

p300 TAZ1 domain = conditions: read-out: affinity measured by sedimentation equilibrium for p300 TAZ1; 4°C; cited from earlier work
[6] = system: pRb acetylation in MEF cells; assay: In-cell pRb acetylation assay, MEF cells; type: cell-based, mouse; conditions: for pRb acetylation, MEF cells before Cre treatment: floxed CBP/p300 MEF, prior to Cre
Summary of the method: as §1

[7] = system: p53 transcriptional activity; conditions: in cells; cited from earlier work
[8] = system: N-terminal region of p300, encompassing the TAZ1 (or CH1) domain; conditions: buffer containing 2.5 mM EDTA; cited from earlier work
pocket domain of pRb = conditions: read-out: Kd for pRb; pRb pocket domain (pRb-AB); cited from earlier work

With “16-E7(1-51): construct containing the disordered CR1 and CR2 domains, residues M1-H51, of HPV16 E7” the “pRb level, BJ cells” value (pRb in BJ cells) was “comparable to control cells”, the “tighter binding to TAZ2 than to TAZ1” value [1] was ~ 1000 -fold and the “ternary complex (TAZ2:E7:pRb-AB) formation by NMR” value [2] was “unable to support ternary complex formation”. For the same substance, the “pRb acetylation, BJ cells” value [3] was “comparable to control cells” and the “enhancement of binding to TAZ2 by CKII phosphorylation of Ser31 and Ser32” value [4] was 3 -fold.

For “STAT1(710-750): STAT1 residues 710-750, positive control (SEVHPSRLQTTDNLLPMSPEEFDEVSRIVGSVEFDSMMNTV)”, the “pulldown signal vs H6GB1 background” value (TAZ2 domain of CBP) was “bind significantly above the background signal”.

In the case of “E7(1-98): full length high-risk HPV16 E7 (residues 1-98), homodimer”, the transformation and immortalization (cellular transformation) is listed as “sufficient to transform and immortalize epithelial cells, albeit with lower efficiency”, the “repression of HPV E2 transcriptional activity” value [5] is listed as “represses HPV E2 transcriptional activity” and the “enhancement of p300-mediated acetylation of p130” value (p130) is listed as “enhances p300-mediated acetylation of the retinoblastoma protein family member p130”. For the same substance, the “pRb level, MEF cells before Cre treatment” value (pRb in MEF cells) was “significantly decreased levels of pRb”, the Kd (p300 TAZ1 domain) was 900 to 3500 nM and the “pRb level, BJ cells” value (pRb in BJ cells) was “decreased levels of pRb”. For the same substance, the “E7-induced pRb acetylation, MEF cells lacking CBP/p300” value ([6]; Cre-treated MEF cells, listed as full-length HPV16 E7) was “acetylation levels were substantially decreased in CBP/p300^−/− cells”, the “pRb acetylation, MEF cells before Cre treatment” value ([6]; listed as E7) was “increased levels of pRb acetylation” and the “pRb acetylation, MEF cells before Cre treatment” value ([6]; listed as full-length HPV16 E7) was “Enhanced acetylation of pRb”. For the same substance, the “pRb acetylation, BJ cells” value ([3]; listed as E7) was “increased levels of acetylation”, the “pRb acetylation, BJ cells” value ([3]; listed as full-length E7) was “enhanced” and the “pRb acetylation, BJ cells” value ([3]; listed as full-length HPV16 E7) was “Enhanced acetylation of pRb”. For the same substance, the “inhibition of p53 transcriptional activity” value [7] was “inhibit p53 transcriptional activity in cells” and the “interaction with p300 regions in GST pulldown” value [8] was “interacts most strongly with the N-terminal region of p300, encompassing the TAZ1 (or CH1) domain”.

With “p53(13-61): p53 residues 13-61, positive control” the “pulldown signal vs H6GB1 background” value (TAZ2 domain of CBP) was “bind significantly above the background signal”.

For “pp16-E7(1-51): HPV16 E7(1-51) phosphorylated by casein kinase II (CKII) at serines 31 and 32”, the Kd (pocket domain of pRb) is listed as 2 nM.
